The source of these data is PubChem BioAssay AID651950 (The Scripps Research Institute Molecular Screening Center, 2012).

Unmarked numbers belong to inactive results. Active and inactive are the calls of the source. No rule for the calls is given here.

A short description of the test: Hsp70 transcriptional activators, SAR follow-up, cell-based, HeLa, Hsp70 promoter luciferase, luminescence (AID 651950). To be noted: HeLa hsp70.1pr-luc reporter; at 99 µM (top of the series). In short, it runs like this: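 Read-out: % activation relative to DMSO and MG132 controls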
In the case of `O=C1NC(=O)N(c2cccc(Br)c2)C(=O)/C1=C/C=C/c1ccccc1`, the activation is -0.8% (active). For `COc1cc(C(=O)/C(=C/c2cccnc2)c2nc3ccccc3o2)cc(OC)c1OC`, the activation is -1.5%.

As to `O=C1NC(=O)N(c2cccc(Cl)c2)C(=O)/C1=C\C=C\c1ccccc1`, the activation was -0.7% (active). As for `O=[N+]([O-])c1c(Nc2ccc(Cl)cc2)cc(Cl)c2nonc12`, the activation is -0.9% (active). On to `O=c1c([N+](=O)[O-])c(Cl)c2ccccc2n1Cc1ccccc1`, for which the activation was -0.4%. Regarding `COc1cccc(N2C(=O)NC(=O)/C(=C/C=C/c3ccccc3[N+](=O)[O-])C2=O)c1`, the activation is -1.6%. For `O=C1/C(=C/c2ccncc2)CCC/C1=C\c1ccncc1`, the activation is -1.1% (active).
